# Bioassay records as filed in PubChem.
# The list is not random: actives were taken first. Their share in the collection is about 9.4%.
# Mdm2 MdmX PPI: inhibitors of human Mdm2/MdmX interaction | SaOS-2 split-luciferase Mdm2/MdmX complementation, luminescence | inhibition, % at 8 µM | actives 3% (n = 330,000);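 active means inhibition of at least 50% at 8 µM in the primary screen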
# Target sequence (O15151 whole entry, looked up): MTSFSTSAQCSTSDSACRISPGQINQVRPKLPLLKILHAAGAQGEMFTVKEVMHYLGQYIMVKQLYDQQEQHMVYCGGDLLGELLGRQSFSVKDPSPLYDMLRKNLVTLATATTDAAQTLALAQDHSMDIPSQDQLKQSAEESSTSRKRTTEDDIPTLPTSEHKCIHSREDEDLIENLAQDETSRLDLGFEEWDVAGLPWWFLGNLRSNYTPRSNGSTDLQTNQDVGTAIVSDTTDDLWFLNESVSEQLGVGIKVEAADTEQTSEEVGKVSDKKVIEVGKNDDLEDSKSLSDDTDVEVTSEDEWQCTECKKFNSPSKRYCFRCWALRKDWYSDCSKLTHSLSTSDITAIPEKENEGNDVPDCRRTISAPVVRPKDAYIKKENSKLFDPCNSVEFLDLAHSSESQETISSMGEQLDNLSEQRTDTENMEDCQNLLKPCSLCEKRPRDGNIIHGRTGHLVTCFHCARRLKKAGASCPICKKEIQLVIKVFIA
# Target sequence (Q00987 whole entry, looked up): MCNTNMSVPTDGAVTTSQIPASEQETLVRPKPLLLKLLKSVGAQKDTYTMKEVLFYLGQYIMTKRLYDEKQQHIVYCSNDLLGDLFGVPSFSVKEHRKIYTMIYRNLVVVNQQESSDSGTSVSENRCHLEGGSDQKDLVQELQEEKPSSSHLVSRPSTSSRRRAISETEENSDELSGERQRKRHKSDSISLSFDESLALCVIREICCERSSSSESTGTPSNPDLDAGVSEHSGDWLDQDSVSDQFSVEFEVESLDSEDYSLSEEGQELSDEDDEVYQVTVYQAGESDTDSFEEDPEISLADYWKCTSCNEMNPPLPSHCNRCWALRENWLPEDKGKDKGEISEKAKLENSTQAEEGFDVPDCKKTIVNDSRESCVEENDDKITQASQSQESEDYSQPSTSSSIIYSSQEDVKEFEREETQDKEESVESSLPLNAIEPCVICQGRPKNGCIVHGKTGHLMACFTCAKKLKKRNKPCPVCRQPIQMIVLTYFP
# CSC inhib: blocks cancer stem cells; cancer stem cell-like cells viability, luminescence; inhibition, % at 7.5 µM; actives 1.1% (n = 300,000); AID 2717; in the data active means inhibition above about 75%; tested in HMLE shEcad cells
# Beta apoptosis: beta cell apoptosis inhibition | INS-1E cytokine-induced death, ATP luminescence, 48 h; percent of positive-control rescue, neutral wells zero | protection from apoptosis, % (test concentration not listed) | actives 0.8% (n = 300,000) | AID 435005;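 active means Every replicate reaches about 75%, or at least half do and their mean reaches it too, limit read from the data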;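 further: 0% = cytokine-treated negative control wells and 100% = positive control rescue; higher means more ATP so stronger rescue from cytokine killing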
# T cruzi repl: blocks replication of Trypanosoma cruzi | T. cruzi beta-gal in NIH3T3, luminescence, 90 h | actives 1.4% (n = 300,000) | inhibition, % (no concentration beside the values) | AID 1885;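 active means mean inhibition across valid replicates above about 55%, limit read from the data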;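 further: signal also drops with host cell toxicity which is not excluded here; 0% = plate median of DMSO wells and 100% = zero luminescence signal; higher percent means less beta-gal luminescence so fewer parasites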
#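 Material: NIH/3T3 host cells with β-galactosidase reporter T. cruzi; Input: 5,000 host fibroblasts per well; Medium: DMEM, 2% fetal bovine serum; Compound: 50 nL DMSO compound solution per well; Schedule: 3 h host attachment, then at least 90 h co-culture; Detection: luminescent β-galactosidase signal after 60 min lysis.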
# Lmaj promast: inhibitors of Leishmania major promastigote growth | Leishmania major promastigotes, resazurin fluorescence viability | inhibition, % at 10 µM | actives 9% (n = 200,000) | AID 1063; in the data active means inhibition above about 50%;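 further: promastigotes grown with compound for 44 hours at 28 °C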
# SKKanGAS inh: blocks kanamycin growth of S. pyogenes SKKanGAS strain. BacTiter-Glo, 6 h. inhibition, % at 7.5 µM. actives 1.3% (n = 300,000);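 active means mean replicate score, as percent of positive control median, at least 50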;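 further: strain carries kanamycin resistance gene driven by streptokinase promoter and grows in 40 µg/ml kanamycin; loss of luminescence reflects streptokinase promoter inhibition or plain growth inhibition; 0% = median of DMSO wells and 100% = positive control at its reference dose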
# Mdm2 MdmX conf: confirmation of human Mdm2/MdmX interaction inhibitors. shares compounds with Mdm2 MdmX PPI. Mdm2-MdmX binding, luminescent assay. inhibition, % at 8 µM. actives 55% (n = 10,000). AID 489028; in the data active means inhibition above about 40%
# FLuc counter: full-length luciferase inhibition in Mdm2/MdmX counter-screen; shares compounds with Mdm2 MdmX PPI; SaOS-2 full-length luciferase counterscreen, luminescence; inhibition, % at 8 µM; actives 77% (n = 6,200); AID 504607;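 active means mean inhibition at 8 µM reaching about 37%, which flags the compound as non-specific, limit read from the data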;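 further: p53-null SaOS-2 cells with luciferase driven by a doxycycline-inducible promoter; compound on cells about two nights before reading with doxycycline added after day one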
# Starred values were filed as active, the others as inactive; ? = inconclusive; nt = not tested or not shown.
SMILES,Mdm2 MdmX PPI,CSC inhib,Beta apoptosis,T cruzi repl,Lmaj promast,SKKanGAS inh,Mdm2 MdmX conf,FLuc counter
CC1CC2OC(=O)C3(C)CCCC(C)(C23)C1(O)CCc1ccoc1 (stereo not given),3,8,-3,4,nt,-2,nt,nt
COc1ccc(C2(c3ccc(OC)cc3)NC(=O)N(CC(=O)NC(C)C)C2=O)cc1,-2,-29,3,-13,nt,-9,nt,nt
CC(C)CN(C(=O)COC(=O)C1=COCCO1)c1c(N)n(Cc2ccccc2)c(=O)[nH]c1=O,3,-7,-6,-8,nt,5,nt,nt
Cc1cccc(C(=O)NC(=S)Nc2ccc(Cc3ccncc3)cc2)c1,16,37,-1,-16,45,26,nt,nt
Cc1ccc(NC(=O)Cn2c(O)c(N=NC(N)=S)c3ccccc32)cc1,51*,10,19,-20,nt,6,32,65*
COc1ccc(-c2cc(-c3ccc(Cl)cc3)n[nH]2)c(O)c1,-218,28,5,24,nt,?,nt,nt
O=C1N/C(=C\c2ccc(N3CCOCC3)c(F)c2)C(=O)N1Cc1ccccc1,73*,52,28,0,2,13,40*,74*
CCOC(=O)c1nnn(-c2nonc2-n2cccc2)c1-c1cccc([N+](=O)[O-])c1,-23,1,-10,17,13,2,nt,nt
CC(=O)Nc1nc2ccccc2n1Cc1ccccc1Cl,67*,33,-7,47,nt,52*,60*,67*
O=c1cc(C(F)(F)F)[nH]c(=S)n1-c1ccccc1,10,-3,1,1,nt,-2,nt,nt
Cc1ccc(C(=O)O/N=C(\N)c2ccccn2)c(C)c1,99*,-3,-8,-5,nt,1,98*,51*
COc1nc(-c2ccccc2)cc(-c2ccc3c(c2)OCO3)c1C#N,57*,38,9,-12,nt,-14,58*,58*
COc1ccc(C2CC(c3cccs3)=NN2C(=O)CCl)cc1OC (stereo not given),99*,72,-36,62*,nt,2,100*,49*
N#C/C(=C\C=C\c1ccccc1)C(=O)Nc1ccccc1,13,10,11,8,49,3,nt,nt
c1nc(NCc2ccc3c(c2)OCO3)c2cc(-c3ccoc3)ccc2n1,81*,-5,-10,nt,nt,nt,75*,51*
Cc1c(C(=O)Nc2ccc(N3CCOCC3)cc2)oc2ccccc12,-22,4,3,-4,0,-1,nt,nt
C/C(=N\NC(=O)c1ccc(CN2CCc3ccccc3C2)cc1)c1ccccc1O,55*,-4,29,64*,-11,25,65*,85*
COc1cc(C(Nc2ccccn2)c2ccc3ccc(C)nc3c2O)cc(OC)c1O (stereo not given),79*,70,3,52,94*,9,81*,51*
COC(=O)CC1COc2ccccc2N1S(=O)(=O)c1ccc(OC)cc1 (stereo not given),55*,47,2,7,nt,6,51*,61*
CCn1c(=O)c2c(cnn2C)c2ccccc21,81*,-2,-17,-9,-4,-4,12,nt
O=C(c1ccc(CS(=O)c2ccccc2Cl)o1)N1CCN(c2ccccc2)CC1 (stereo not given),46,51,7,-18,nt,0,nt,nt
COCCn1c(SCC(=O)N2CCCc3ccccc32)nc2ccccc2c1=O,13,8,4,18,24,-6,nt,nt
O=C(Nc1ccc(Cl)c(C(F)(F)F)c1)[C@@H]1CC=C[C@@H]2CCN(Cc3ccc(Cl)c(Cl)c3)C(=O)[C@@H]21,63*,35,8,50,nt,5,1,nt
Cc1ccc(-c2nnc3n2N=C(c2ccc(Br)cc2)CS3)cc1,14,15,6,31,0,-3,nt,nt
O=C1N[C@@H](Cc2c[nH]c3ccccc23)COC(=O)[C@@H](Cc2ccc(F)cc2)C/C=C\C[C@H]1CC(=O)N(CCO)Cc1ccccc1,51*,32,1,nt,nt,nt,20,nt
SMILES,Mdm2 MdmX PPI,CSC inhib,Beta apoptosis,T cruzi repl,Lmaj promast,SKKanGAS inh,Mdm2 MdmX conf,FLuc counter
Cc1oc(S(=O)(=O)N(C)C)cc1C(=O)Nc1ccc(Cl)cc1,15,-8,3,2,nt,-2,nt,nt
Clc1ccc2c(c1)CCc1cccnc1C2=C1CCNCC1,61*,nt,nt,11,16,1,36,nt
COc1ccc(C(=O)CC(=O)Nc2ccc([N+](=O)[O-])cc2)cc1,2,nt,nt,1,nt,4,nt,nt
O=C(Cn1cc(C(F)(F)F)ccc1=O)N/N=C/c1ccc(Cl)c(Cl)c1,-19,-2,-2,8,4,-4,nt,nt
O=C(CNC(=O)c1cccc(-n2cnnn2)c1)Nc1ccc(F)c(F)c1,-21,9,0,nt,nt,nt,nt,nt
Cc1ccc(CS(=O)(=O)Cc2ccc(C(=O)NCc3ccco3)o2)cc1,-33,8,-3,-3,-8,-10,nt,nt
COc1ccc(-c2c[n+]3c(n2-c2ccc(C)cc2)CCCCC3)cc1,62*,16,127*,60*,nt,10,40*,49*
COc1cccc(-c2nc(Oc3cc(C)cc(C)c3)c3ccccc3n2)c1O,64*,8,-1,-4,1,0,30,nt
CC(=O)N(/N=C1\Sc2ccccc2C1=O)c1ccc(C)cc1C,65*,-2,-2,-16,-5,-1,76*,107*
O=C(NCCCn1ccnc1)c1cc(-c2ccncc2)nc2ccccc12,39,-5,-2,-8,-4,-5,nt,nt
COc1ccc(CNC(=O)C(c2ccc(C)cc2)N(Cc2cccs2)C(=O)c2ccc3c(c2)OCCO3)cc1 (stereo not given),75*,15,4,14,99*,2,75*,60*
CCOC(=O)C(NC(C)=O)C(=O)Nc1ccc(C)cc1C (stereo not given),2,2,-7,-21,-7,0,nt,nt
CCCCN(C)CCNC(=S)Nc1ccc2nc(N3CCN(CC)CC3)cc(C)c2c1,74*,32,0,?,nt,2,36,51*
COC(=O)c1ccc2nc(-c3ccc4c(c3)OCO4)cn2c1,37,2,-1,-7,2,2,nt,nt
COc1ccc(/C=N/Nc2cc(N3CCCC3)nc(N3CCCC3)n2)cc1,77*,92*,56,67*,95*,19,20,nt
COc1cc(Br)cc(/C=N/NC(=O)Cc2ccc(C(F)(F)F)cc2[N+](=O)[O-])c1O,52*,40,100*,29,73*,98*,70*,33
O=C(Cc1ccc(F)cc1)Nc1ccc(S(=O)(=O)N2CCCC2)cc1,-19,-3,-1,-9,nt,1,nt,nt
CCOC(=O)N1CCN(S(=O)(=O)c2ccc(C(=O)N(CCCN(C)C)c3nc4ccc(CC)cc4s3)cc2)CC1,30,-6,-9,37,nt,9,nt,nt
COc1ccc(-c2cc(-c3ccc(OC)cc3)c(C#N)c(SC)n2)cc1,32,-4,1,14,1,9,nt,nt
CCc1ccc(NC(=O)CSc2nc3n[nH]c(C)c3c(=N)n2-c2cccc(OC)c2)cc1,66*,6,15,9,14,29,56*,61*
CC[C@]12c3[nH]c4cc(CCC(=O)N(C)C)ccc4c3CCN1C(=O)[C@@H](CC(=O)NC(C)(C)C)C[C@@H]2C(=O)N1CCN(C(=O)C2CC2)CC1,16,nt,nt,nt,nt,nt,nt,nt
